# PvdQ inh: P. aeruginosa PvdQ acylase inhibitors, primary screen, biochemical, fluorescence, plate reader and imaging, single point; PvdQ acylase [Pseudomonas aeruginosa LESB58]; inhibition, % at 10 µM; 0.063% of 340,000 active; purified PvdQ acylase; in the data active = inhibition above about 30%, passing the limit was not always enough; inconclusive = no clear call, values can overlap the other calls;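 note: 0% = vehicle neutral wells and 100% = reference inhibitor wells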
# SR-BI DiI inh: inhibitors of SR-BI mediated HDL lipid uptake, primary screen, ldlA[mSR-BI] cells, fluorescence, single point | Scavenger receptor class B member 1 (Mus musculus), Q61009 | ldlA[mSR-BI] CHO cells, DiI-HDL uptake fluorescence, 3 h | inhibition, % at 12.5 µM | 0.96% of 320,000 active | AID 488896, 2010;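 active = mean replicate inhibition of at least 70% and a set share of replicates each scoring 70 or more; inconclusive = meets just one of the two criteria; inactive = fails both criteria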;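 note: 0% = median of neutral control wells and 100% = median of positive control wells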
# S100A4 inh HTS: inhibitors of S100A4-myosin IIA peptide binding, primary screen, biochemical, fluorescence polarization, TAMRA-MyoIIA peptide; inhibition, % at 10.7 µM; 0.14% of 360,000 active; Protein S100-A4 (Homo sapiens), P26447;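 active = mean inhibition of at least 70% across replicates, with every replicate also reaching that level; inconclusive = mean inhibition reaches 70% but some replicates fall short; inactive = mean inhibition below 70%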
#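 System – human S100A4 monomer protein, biochemical binding assay · Buffer or medium – Calcium-containing HEPES buffer, pH 7.2 · Timing – 5 min between mix addition and reading · Also added – TAMRA-labelled myosin IIA heavy-chain peptide probe, 5 nM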
# dFosB act: activators of delta FosB homodimer, primary screen, biochemical, fluorescence polarization, TAMRA-CDK5 oligo, single point. purified delta FosB; percent of positive-control signal above neutral wells. 0.99% of 340,000 active. Protein FosB (Mus musculus), P13346. AID 493131, 2011. activation, % at 25 µM;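 active = mean activation above about 17%, with every replicate also reaching it, limit read from the data, passing the limit was not always enough; inconclusive = only one of the two conditions met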
# Target sequence (P13346 whole entry, looked up): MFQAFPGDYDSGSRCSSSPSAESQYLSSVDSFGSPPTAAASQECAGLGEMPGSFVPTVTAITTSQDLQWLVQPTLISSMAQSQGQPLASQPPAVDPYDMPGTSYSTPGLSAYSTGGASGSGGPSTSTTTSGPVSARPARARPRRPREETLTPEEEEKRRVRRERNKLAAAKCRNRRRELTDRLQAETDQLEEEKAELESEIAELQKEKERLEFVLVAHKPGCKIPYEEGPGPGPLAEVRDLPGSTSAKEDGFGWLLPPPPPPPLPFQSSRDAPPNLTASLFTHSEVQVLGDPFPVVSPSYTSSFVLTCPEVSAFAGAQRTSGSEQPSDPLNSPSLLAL
# SR-BI uptake up: activators of SR-BI mediated DiI-HDL uptake, primary screen, ldlA[mSR-BI] CHO cells, DiI fluorescence; 3 h; 100 = double the neutral-control signal; activation, % at 12.5 µM; 0.096% of 320,000 active;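 active = mean replicate activation of at least 60% and every replicate at or above 60%; inconclusive = mean or all-replicate condition met, but not both; inactive = mean below 60% and not all replicates reaching 60%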;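 note: 0% = median plate neutral-control signal and 100% = twice that signal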
#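 System: LDL receptor-deficient CHO ldlA cells overexpressing murine SR-BI | Timing: 3 h uptake period with compound, 37 °C | Medium: HEPES-buffered (25 mM, pH 7.4) F12 plus 0.5% BSA | Dosing: Single-point compound dose | Signal: Bottom-read fluorescence, 550/595 nm | Read-out: Retained DiI signal reflecting DiI-HDL uptake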
# RAD54 branch: inhibitors of human RAD54 branch migration, primary screen, biochemical, fluorescence, single point; DNA repair and recombination protein RAD54-like (Homo sapiens), Q92698; RAD54 Holliday junction branch migration, FAM/BHQ fluorescence; inhibition, % at 10.4 µM; 0.14% of 360,000 active; AID 602329, 2012;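 active = mean normalized replicate activity at least 40 and at least half of replicates scoring 40 or more; inconclusive = only one of the two criteria met; inactive = mean below 40 and under half of replicates reaching 40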;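 note: 0% = median of neutral control wells and 100% = median of positive control wells; inhibitors cause a drop in the FAM fluorescence signal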
# DNA binding: DNA binding of candidate compounds, dose response, artefact control for RAD54 inhibitor project, biochemical, fluorescence polarization, cherry-pick; 8% of 460 active; shares compounds with RAD54 branch; AC50, µM (series often up to 35 µM), without a hit: at the highest dose activity change, negative = DNA binding; Acridine orange-DNA displacement, 20 min;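 active = signal drop giving an AC50 within twice the top valid tested concentration of each sample, actives reach about 35 µM in these data; inactive = activity opposite to expected, plus the rest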;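 note: polarization loss reports compound binding to salmon sperm DNA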
# * = called active by the depositor; i = inactive; u = inconclusive; x = no result given. Shown are actives, neighbours in structure and some others; about 1.6% of the full set was active somewhere.
SMILES,PvdQ inh,SR-BI DiI inh,S100A4 inh HTS,dFosB act,SR-BI uptake up,RAD54 branch,DNA binding
NCc1csc(Nc2nncc3ccccc23)n1,x,x,0,x,x,75*,-8%
COc1ccc(NC(=O)c2ccc(-c3ccc(-c4noc(C)n4)cc3C)cc2)cc1N1CCN(C)CC1,-9,x,-11,21*,x,54*,3%
CCCN(CCC)CCCNC(=O)c1cc2cc3ccc(OC)cc3nc2o1,-24,30,x,-31,-30,u,-18%
Cc1cccc(S(=O)(=O)N2CC[C@H]3[C@@H](CO)N(C)c4ccc(-c5ccccc5F)cc4[C@H]32)c1,x,x,4,x,x,-1,x
CCN1CCN(c2cc(C)c3cc(NC(=S)N4CCC5(CC4)OCCO5)ccc3n2)CC1,-7,30,4,-4,-30,u,-12%
Cc1ccc(C)c(NC(=O)CC2Sc3ccccc3NC2=O)c1 (stereo unspecified),4,0,-3,1,0,x,x
CCCN1[C@@H]2c3ccc(-c4cccc(C(=O)N(C)C)c4)c(=O)n3C[C@@H]2[C@@H](CO)[C@@H]1C(=O)NCCOC,x,x,-5,x,x,7,x
O=C1c2cccc3cc([N+](=O)[O-])cc(c23)C(=O)N1CCN1CCCC1,-14,-5,-3,58*,5,98*,34µM*
Nc1c(C(=O)NCCN2CCOCC2)c2nc3ccccc3nc2n1-c1ccc2c(c1)OCO2,-17,15,x,-1,-15,u,11%
COc1ccc(C(C#N)=Cc2cc(OC)c(OC)c(OC)c2)cc1,x,x,0,x,x,x,x
CC(=O)Nc1ccccc1-c1nnn(CC(=O)Nc2ccc3c(c2)OCCO3)n1,-3,7,8,0,-7,-3,x
Cc1c(CN(C)C)c2c(n1C)C(=O)c1ccc(Br)cc1-2,5,-9,x,13,9,71*,i
